# Experimental data from ChEMBL document CHEMBL1152785, “Synthesis and biological evaluation of a series of novel inhibitor of Nek2/Hec1 analogues” (J Med Chem, 2009).
# The source made the active and inactive calls. No cut-off for these calls is given here.
# Tests used:
# [1] = tested on: MDA-MB-231; experiment: Cytotoxicity against human MDA-MB-231 cells after 4 days XTT assay; format: functional, cell-based; settings: MDA-MB-231, 96 h
# How it was run: (§1)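 XTT assay with four-day drug treatment. Cells were plated one day before dosing and drug was added on day 2. XTT was read on day 5 after drug addition by absorbance at 595 nm. Absorbance was converted to percent survival against mock-treated cells to give dose-dependent cytotoxicity. Triplicate sets. HeLa, MDA-MB231 and MDA-MB468 were maintained in DMEM with 10% FBS.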
# [2] = tested on: MDA-MB-468; experiment: Cytotoxicity against human MDA-MB-468 cells after 4 days by XTT assay; format: functional, cell-based; settings: MDA-MB-468, 96 h; how it was run: as §1
# [3] = tested on: HeLa; experiment: Cytotoxicity against human HeLa cells after 4 days by XTT assay; format: functional, cell-based; settings: 96 h; how it was run: as §1
# [4] = tested on: K562; experiment: Cytotoxicity against human K562 cells after 4 days by XTT assay; format: functional, cell-based; settings: K562, 96 h
# [5] = tested on: HeLa; experiment: Anticancer activity against human HeLa cells assessed as reduction of Nek2 level at 25 uM by Western blot assay; format: functional, cell-based
# [6] = tested on: HeLa; experiment: Anticancer activity against human HeLa cells assessed as reduction of Nek2 level at 25 uM after 8 to 11 hrs by Western blot assay; format: functional, cell-based
# [7] = molecular target: T1, Kinetochore protein NDC80 homolog (Homo sapiens) (UniProt O14777); experiment: Inhibition of Hec1/Nek2 complex in human Hela cells assessed as mitotic abnormality with multipolar spindle configuration at 25 uM after 24 hrs by immuno-fluorescent staining; format: cell-based
# T1 sequence (whole entry): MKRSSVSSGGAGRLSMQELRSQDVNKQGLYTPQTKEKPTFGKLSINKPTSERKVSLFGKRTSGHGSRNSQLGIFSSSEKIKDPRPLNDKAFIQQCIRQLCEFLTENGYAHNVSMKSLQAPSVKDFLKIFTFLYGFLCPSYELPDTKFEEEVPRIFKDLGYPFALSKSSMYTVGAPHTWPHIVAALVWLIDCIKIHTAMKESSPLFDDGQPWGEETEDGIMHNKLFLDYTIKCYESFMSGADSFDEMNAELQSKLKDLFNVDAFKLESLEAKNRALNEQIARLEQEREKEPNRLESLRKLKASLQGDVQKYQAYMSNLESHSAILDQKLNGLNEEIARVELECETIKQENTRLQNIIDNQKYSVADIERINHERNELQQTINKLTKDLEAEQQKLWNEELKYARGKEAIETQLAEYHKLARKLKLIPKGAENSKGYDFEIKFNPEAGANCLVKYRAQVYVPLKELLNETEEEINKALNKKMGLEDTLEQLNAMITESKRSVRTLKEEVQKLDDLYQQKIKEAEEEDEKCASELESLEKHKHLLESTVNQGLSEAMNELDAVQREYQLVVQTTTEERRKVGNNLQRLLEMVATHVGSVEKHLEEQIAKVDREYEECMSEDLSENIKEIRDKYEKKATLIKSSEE
smiles,measurement,setting,value
Cc1ccc(-c2csc(NC(=O)c3ccccc3)n2)c(C)c1,IC50,[1],8.6 µM
same,IC50,[2],10.5 µM
same,IC50,[3],8.8 µM
same,IC50,[4],11.7 µM
same,Activity,[5],Active
same,Activity,[6],Active
same,Activity,[7],Active
